A short description of test [1]: Antiproliferative activity against human KB-VIN cells incubated for 48 hrs by SRB assay. It is filed as functional. The note with it: KBVIN. The gist of the method:
(§1)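 KB parental and resistant sublines kept in RPMI 1640 with 5% FBS at 37 °C, 5% CO2. Cells plated, left overnight, then given graded compound concentrations for 48 h. A time-zero plate was fixed with 10% TCA at dosing. Cells were stained with 0.4% SRB in 1% acetic acid, unbound dye washed off, bound dye dissolved in 10 mM Tris base, and absorbance read at 515 nm.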

Test [2] can be described thus: Antiproliferative activity against human KB7D cells incubated for 48 hrs by SRB assay. The class given is functional. The gist of the method:
as §1
Background: The SRB assay estimates cell density from bound dye.

Test [3] has as its target Histone deacetylase 3/Nuclear receptor corepressor 2 (HDAC3/NCoR2) (Homo sapiens, UniProt O15379). The test is described as follows: Inhibition of human recombinant HDAC3/NCOR2 using RHKKAc-AMC as substrate measured after 60 mins by fluorescence assay. The class given is protein-complex assay.
For test [4], the system named is KB-VIN. The test is described as follows: Induction of apoptosis in human KB-VIN cells assessed as increase in cleaved PARP expression by Western blot analysis. The class given is functional, cell-based. The gist of the method:
(§2)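 Resistant KB cells attached overnight, then drug-treated at the stated concentrations and times (24 h or 48 h). Lysates were immunoblotted for cleaved PARP, caspase-3, -8 and -9, and γH2AX, with anti-mouse or anti-rabbit IgG secondaries.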
On the technique in general: In western blotting, separated proteins are transferred to a membrane and probed.

Test [5] concerns KB-VIN. The test is described as follows: Induction of apoptosis in human KB-VIN cells assessed as increase in cleaved caspase-8 expression by Western blot analysis. It is filed as functional, cell-based. Summed up: as §2
For test [6], the system named is KB7D. In words: Induction of apoptosis in human KB7D cells assessed as increase in cleaved PARP expression by Western blot analysis. It is filed as functional, cell-based. The gist of the method:
as §2

In test [7] the test system is KB7D. The test is described as follows: Induction of apoptosis in human KB7D cells assessed as increase in cleaved caspase-8 expression by Western blot analysis. The class given is functional, cell-based. The gist of the method:
(§3)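 KB-7D cells in RPMI 1640 with 5% FBS and 1% penicillin-streptomycin at 37 °C, 5% CO2, attached overnight. Treated with indicated concentrations for 24 or 48 h, lysed, and immunoblotted for cleaved caspases.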

Test [8] deals with KB7D. The test is described as follows: Induction of apoptosis in human KB7D cells assessed as increase in cleaved caspase-9 expression by Western blot analysis. It is filed as functional, cell-based. The gist of the method:
as §3

For test [9], the system named is KB-VIN. The test is described as follows: Cell cycle arrest in human KB-VIN cells assessed as increase in accumulation at sub-G1 phase at 0.5 uM measured after 24 hrs by propidium iodide staining based flow cytometry. It is filed as functional. The gist of the method:
(§4)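 Cells seeded at 2.5×10^5 per well and exposed to DMSO or compound for the stated times. They were washed in PBS and fixed overnight in ice-cold 70% ethanol at −20 °C. Staining used propidium iodide 80 µg/mL with 0.1% Triton X-100 and RNase A 100 µg/mL in PBS. DNA content was read by FACScan flow cytometry.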
In general terms: In flow cytometry, cells or beads pass a laser one at a time.

Test [10] concerns KB-VIN. The test is described as follows: Induction of apoptosis in human KB-VIN cells assessed as increase in cleaved caspase-8 expression at 0.1 to 0.5 uM measured after 24 hrs by Western blot analysis. It is filed as functional, cell-based. Conditions: dose 0.1-0.5 µM. Summed up: as §2
Test [11] relates to KB-VIN. The test is described as follows: Induction of apoptosis in human KB-VIN cells assessed as increase in activated gammaH2AX expression at 0.1 to 0.5 uM measured after 24 hrs by Western blot analysis. The note with it: dose 0.1-0.5 µM. The class given is functional, cell-based. The gist of the method: as §2
For test [12], the system named is KB-VIN. The test is described as follows: Cell cycle arrest in human KB-VIN cells assessed as increase in accumulation at sub-G1 phase at 0.05 uM measured after 48 hrs by propidium iodide staining based flow cytometry. It is filed as functional. Summed up:
as §4

The subject of test [13] is KB-VIN. The test is described as follows: Induction of apoptosis in human KB-VIN cells assessed as increase in cleaved caspase-3 expression at 0.05 uM measured after 48 hrs by Western blot analysis. The class given is functional, cell-based. The gist of the method:
as §2

The subject of test [14] is KB7D. The test is described as follows: Cell cycle arrest in human KB7D cells assessed as increase in accumulation at sub-G1 phase at 0.01 to 0.1 uM measured after 48 hrs by propidium iodide staining based flow cytometry. The class given is functional. The note with it: dose 0.01-0.1 µM. The gist of the method: as §4
Test [15] deals with KB7D. In words: Induction of apoptosis in human KB7D cells assessed as increase in activated gammaH2AX expression at 0.01 to 0.1 uM measured after 48 hrs by Western blot analysis. Conditions: dose 0.01-0.1 µM. The class given is functional, cell-based. Summed up:
as §2

Test [16] has as its system KB-VIN. The test is described as follows: Cell cycle arrest in human KB-VIN cells assessed as increase in accumulation at G2/M phase at 0.01 to 0.05 uM measured after 18 to 24 hrs by propidium iodide staining based flow cytometry. It is filed as functional. Conditions: dose 0.01-0.05 µM, time 18-24 hrs. The gist of the method: as §4
In test [17] the test system is KB7D. In words: Cell cycle arrest in human KB7D cells assessed as increase in accumulation at G2/M phase at 0.01 to 0.05 uM measured after 18 to 24 hrs by propidium iodide staining based flow cytometry. It is filed as functional. Conditions: dose 0.01-0.05 µM, time 18-24 hrs. The gist of the method: as §4
Test [18] deals with T1, Tubulin (Homo sapiens) (UniProt P68371+Q9H4B7+P0DPH7+P68366+Q13509+Q71U36+P04350+Q3ZCM7+P07437+P68363+Q9BQE3+Q6PEY2+Q13885+Q9BVA1+Q9BUF5). The test is described as follows: Induction of microtubule disruption in human KB-VIN cells at 0.05 uM measured after 24 hrs by DAPI staining based deconvolution fluorescence microscopic analysis. The class given is cell-based. Summed up:
(§5)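 Cells on glass coverslips treated 24 h, fixed in 4% paraformaldehyde for 15 min, and permeabilized with 0.5% Triton X-100. Blocked in PBS/2% BSA, stained with anti-beta-tubulin (1:250) and Alexa 488 anti-mouse (1:250), and mounted with DAPI. Imaged by wide-field deconvolution microscopy.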

In test [19] the target is T1, Tubulin (Homo sapiens). In words: Induction of microtubule disruption in human KB7D cells at 0.05 uM measured after 24 hrs by DAPI staining based deconvolution fluorescence microscopic analysis. The class given is cell-based. The gist of the method: as §5
In test [20] the target is T1, Tubulin (Homo sapiens). In words: Induction of microtubule disruption in human KB-VIN cells assessed as polymerized fraction at 0.01 uM measured after 16 hrs by SDS-PAGE analysis (reference value: 23.1 to 25.5%). The class given is cell-based. Summed up:
(§6)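 KB-Vin or KB-7D cells treated 16 h, then lysed 5 min at 37 °C in the dark in hypotonic buffer (1% NP-40, 1 mmol/L MgCl2, 2 mmol/L EGTA, 50 mmol/L Tris-HCl pH 6.8, protease inhibitors). Spun 13000 rpm, 10 min, room temperature. Soluble supernatant and resuspended polymerized pellet run on SDS-PAGE.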

In test [21] the target is T1, Tubulin (Homo sapiens). In words: Induction of microtubule disruption in human KB-VIN cells assessed as polymerized fraction at 1 uM measured after 16 hrs by SDS-PAGE analysis (reference value: 23.1 to 25.5%). The class given is cell-based. Summed up: as §6
Test [22] concerns the target T1, Tubulin (Homo sapiens). In words: Induction of microtubule disruption in human KB7D cells assessed as polymerized fraction at 0.01 uM measured after 16 hrs by SDS-PAGE analysis (reference value: 26.4 to 29%). The class given is cell-based. Summed up: as §6
In test [23] the target is T1, Tubulin (Homo sapiens). In words: Induction of microtubule disruption in human KB7D cells assessed as polymerized fraction at 1 uM measured after 16 hrs by SDS-PAGE analysis (reference value: 26.4 to 29%). The class given is cell-based. The gist of the method: as §6

As usually defined, the GI50 is the concentration at which growth is held to half of that of the control. A higher GI50 goes with lower sensitivity of the cells. As a reminder, the pIC50 is the negative decadic logarithm of the IC50, by convention in mol/L.

Each structure is given as a SMILES string. pIC50: −log10 of the molar value. Activity calls are given as the source filed them. No cut-off for these calls is given here.

Sequence of Histone deacetylase 3/Nuclear receptor corepressor 2 (HDAC3/NCoR2) (O15379 whole entry): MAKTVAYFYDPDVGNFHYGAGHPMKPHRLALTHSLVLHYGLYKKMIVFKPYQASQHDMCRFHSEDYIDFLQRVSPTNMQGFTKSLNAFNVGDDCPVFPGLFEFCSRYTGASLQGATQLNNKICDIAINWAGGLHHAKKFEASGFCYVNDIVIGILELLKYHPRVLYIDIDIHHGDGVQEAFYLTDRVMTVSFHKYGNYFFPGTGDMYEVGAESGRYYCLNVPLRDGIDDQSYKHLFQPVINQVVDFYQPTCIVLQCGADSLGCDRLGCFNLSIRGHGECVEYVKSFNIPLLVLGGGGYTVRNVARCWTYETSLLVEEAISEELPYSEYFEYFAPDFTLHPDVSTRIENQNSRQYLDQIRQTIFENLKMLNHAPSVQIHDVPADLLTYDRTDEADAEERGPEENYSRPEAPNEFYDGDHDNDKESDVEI
Sequence of Histone deacetylase 3/Nuclear receptor corepressor 2 (HDAC3/NCoR2) (Q9Y618 whole entry, further chain): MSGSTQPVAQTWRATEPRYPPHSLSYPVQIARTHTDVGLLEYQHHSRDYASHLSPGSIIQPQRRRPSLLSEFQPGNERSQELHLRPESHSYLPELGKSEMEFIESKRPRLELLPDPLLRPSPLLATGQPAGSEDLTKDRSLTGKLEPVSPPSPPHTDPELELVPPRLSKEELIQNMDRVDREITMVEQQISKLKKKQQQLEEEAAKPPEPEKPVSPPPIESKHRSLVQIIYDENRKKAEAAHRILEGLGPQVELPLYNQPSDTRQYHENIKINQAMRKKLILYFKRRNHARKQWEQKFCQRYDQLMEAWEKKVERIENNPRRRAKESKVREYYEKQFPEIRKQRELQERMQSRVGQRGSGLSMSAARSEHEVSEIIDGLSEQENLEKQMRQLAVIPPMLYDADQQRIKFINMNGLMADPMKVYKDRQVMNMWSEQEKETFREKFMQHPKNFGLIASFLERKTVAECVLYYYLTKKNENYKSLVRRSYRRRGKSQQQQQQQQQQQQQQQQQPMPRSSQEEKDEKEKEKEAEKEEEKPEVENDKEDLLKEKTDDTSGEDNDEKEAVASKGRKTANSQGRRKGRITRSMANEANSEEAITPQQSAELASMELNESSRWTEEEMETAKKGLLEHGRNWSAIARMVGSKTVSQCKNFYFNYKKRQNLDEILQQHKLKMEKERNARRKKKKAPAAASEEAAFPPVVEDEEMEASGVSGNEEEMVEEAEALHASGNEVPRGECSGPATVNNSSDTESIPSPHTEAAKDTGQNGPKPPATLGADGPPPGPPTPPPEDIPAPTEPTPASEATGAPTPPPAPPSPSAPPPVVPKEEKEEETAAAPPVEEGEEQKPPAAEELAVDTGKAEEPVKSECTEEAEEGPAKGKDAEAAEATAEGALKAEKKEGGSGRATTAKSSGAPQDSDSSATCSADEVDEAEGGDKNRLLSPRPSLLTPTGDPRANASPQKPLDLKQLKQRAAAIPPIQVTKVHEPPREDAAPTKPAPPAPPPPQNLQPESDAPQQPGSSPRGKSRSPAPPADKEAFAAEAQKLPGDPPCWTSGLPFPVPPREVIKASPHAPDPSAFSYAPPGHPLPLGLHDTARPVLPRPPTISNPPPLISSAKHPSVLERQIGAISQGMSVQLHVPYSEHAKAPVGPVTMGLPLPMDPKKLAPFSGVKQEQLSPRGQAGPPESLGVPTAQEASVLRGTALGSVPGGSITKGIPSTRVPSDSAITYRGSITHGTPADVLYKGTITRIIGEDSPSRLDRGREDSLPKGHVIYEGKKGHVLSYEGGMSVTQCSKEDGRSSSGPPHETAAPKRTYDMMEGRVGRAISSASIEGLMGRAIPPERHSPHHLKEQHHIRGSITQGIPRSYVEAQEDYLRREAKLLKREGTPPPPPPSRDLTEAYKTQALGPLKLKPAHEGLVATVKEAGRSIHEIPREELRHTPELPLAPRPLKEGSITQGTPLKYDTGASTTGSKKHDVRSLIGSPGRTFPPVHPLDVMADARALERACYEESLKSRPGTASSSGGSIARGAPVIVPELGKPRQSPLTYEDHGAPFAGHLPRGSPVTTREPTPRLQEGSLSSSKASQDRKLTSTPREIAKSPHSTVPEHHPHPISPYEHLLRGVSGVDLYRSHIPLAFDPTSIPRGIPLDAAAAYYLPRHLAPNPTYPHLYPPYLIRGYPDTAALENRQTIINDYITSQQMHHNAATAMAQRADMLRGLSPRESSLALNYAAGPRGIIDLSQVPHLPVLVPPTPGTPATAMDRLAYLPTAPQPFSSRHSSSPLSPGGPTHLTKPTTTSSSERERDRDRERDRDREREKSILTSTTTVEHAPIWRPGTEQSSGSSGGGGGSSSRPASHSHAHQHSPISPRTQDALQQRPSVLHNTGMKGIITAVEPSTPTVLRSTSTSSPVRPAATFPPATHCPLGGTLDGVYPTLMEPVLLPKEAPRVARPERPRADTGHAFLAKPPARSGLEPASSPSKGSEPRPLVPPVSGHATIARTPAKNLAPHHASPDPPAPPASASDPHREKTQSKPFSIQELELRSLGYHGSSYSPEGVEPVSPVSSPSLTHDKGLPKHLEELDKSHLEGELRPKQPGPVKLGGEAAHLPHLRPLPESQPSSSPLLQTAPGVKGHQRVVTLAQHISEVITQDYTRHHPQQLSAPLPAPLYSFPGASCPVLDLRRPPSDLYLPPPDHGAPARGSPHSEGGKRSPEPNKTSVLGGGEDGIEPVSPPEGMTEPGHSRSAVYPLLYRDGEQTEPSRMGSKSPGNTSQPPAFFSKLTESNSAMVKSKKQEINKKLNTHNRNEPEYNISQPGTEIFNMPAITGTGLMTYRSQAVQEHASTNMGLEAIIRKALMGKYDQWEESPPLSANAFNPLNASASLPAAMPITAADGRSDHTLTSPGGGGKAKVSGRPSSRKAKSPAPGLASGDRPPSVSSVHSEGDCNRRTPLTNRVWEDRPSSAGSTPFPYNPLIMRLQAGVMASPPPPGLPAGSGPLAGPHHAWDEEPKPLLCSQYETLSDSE

`COc1ccc(S(=O)(=O)Nc2ccccc2NCc2ccc(C(=O)Nc3ccccc3N)cc2)cc1`: the GI50 came out at 22 nM in test [1] and 12 nM in [2]. In addition, the pIC50 in [3] is 5.64. In addition, the Activity entry in the test with KB-VIN [4] was “Dose-dependent effect”; in the test with KB-VIN [5], “Dose-dependent effect”; in the test on KB7D [6] it was “Dose-dependent effect”; in the test with KB7D [7], “Dose-dependent effect”; in the test with KB7D [8], “Dose-dependent effect”; on Tubulin (Homo sapiens) [20], 25.9%. The figures for the Activity on Tubulin (Homo sapiens) [21], at Tubulin (Homo sapiens) [22] and on Tubulin (Homo sapiens) [23] were 17.8%, 14.4% and 16%, respectively. Further, the outcome with KB-VIN [9], in the test on KB-VIN [10], in the test with KB-VIN [11], with KB-VIN [12], in the test on KB-VIN [13] and with KB7D [14] was Active. Also, the result in the test on KB7D [15], in the test with KB-VIN [16], in the test with KB7D [17], at Tubulin (Homo sapiens) [18] and on Tubulin (Homo sapiens) [19] was Active.
